Screening data: PubChem, several laboratories
CHT allo act: human CHT allosteric activation. Q9GZV3. actives 0.49% (n = 310,000). CHT-expressing cells, membrane potential dye, choline EC20; active compounds read high; LV-AA mutant CHT in HEK293 cells. AID 488977. B-score at 10 µM;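 active means initial fluorescence not abnormally high and integrated response B-score, plate-corrected, over 3 SD above library mean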
CHT inh: inhibits the human high affinity choline transporter; Q9GZV3; CHT-expressing cells, membrane potential dye, choline response; active compounds read low; B-score at 10 µM; actives 0.86% (n = 310,000);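 active means B-score over 3 SD under the library average, and starting fluorescence ratio not unusually high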;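 further: choline stimulus applied at its EC90 after an EC20 pre-addition; B-score computed on integrated fluorescence ratio after choline addition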
HSF1 inh: HSF1 inhibition; actives 0.77% (n = 300,000); AID 2098; NIH3T3-HGL HSE-luciferase, MG132-induced, luminescence 8 h; active compounds read low; activity change, negative = inhibition, % at 7.5 µM (by protocol);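 active means more than half of replicate wells show activity change below -50%, luminescence cut by over half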;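 further: luciferase reports HSF-1 transcriptional activity via heat shock element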
PHOSPHO1 block: inhibitors of human PHOSPHO1 phosphatase; recombinant PHOSPHO1, absorbance phosphatase assay; actives 1.1% (n = 290,000); inhibition, % at 13.3 µM; Q8TCT1; in the data active means inhibition above about 60%
Target sequence (Q8TCT1 whole entry, looked up): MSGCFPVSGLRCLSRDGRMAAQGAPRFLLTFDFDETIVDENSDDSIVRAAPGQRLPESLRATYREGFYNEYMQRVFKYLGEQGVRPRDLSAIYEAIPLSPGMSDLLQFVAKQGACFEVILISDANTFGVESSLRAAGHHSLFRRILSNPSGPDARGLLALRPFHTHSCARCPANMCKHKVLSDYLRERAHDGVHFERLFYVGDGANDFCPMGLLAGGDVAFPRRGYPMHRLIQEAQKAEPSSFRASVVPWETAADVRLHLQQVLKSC
Lipid droplet: modulators of hepatic lipid droplet formation; AML12 mouse hepatocytes, oleate lipid droplets, BODIPY imaging; actives 0.4% (n = 240,000); inhibition, % at 6.5 µM;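 active means lipid droplet intensity inhibited by at least 50%, with more than 500 cells counted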
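Material – mouse AML12 hepatocyte cell line, fixed after treatment · Compound dosing – one dose, 6.5 µM compound · Times – compound with oleate, overnight · Measured by – Image-based BODIPY and DAPI two-channel analysis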
HSF-1 act: increases HSF-1 driven luciferase reporter signal. actives 1.7% (n = 300,000). activation, % at 9 µM. NIH3T3-HGL HSF-1 luciferase reporter, MG132, 8 h; 100% = twice DMSO control signal;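 active means mean replicate activation of at least 50% with a set share of replicates each reaching 50%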
Large screens that a line does not name were inactive. Only some compounds are listed: those with a hit (about 4.9% of all), similar ones and a draw of the others.

O=C1N=C(c2ccccc2)S/C1=C\c1cccs1	PHOSPHO1 block 95
COc1ccc(-n2ncc3c2CC(C)(C)CC3NC(=O)c2ocnc2C)cc1 (stereo not given)	none
CCCc1cc(=O)oc2cc(C)cc(OCC(=O)NCCCn3ccnc3)c12	HSF1 inh -76
c1ccc(-n2cc(CN3CCCC3)c(-c3ccc4c(c3)OCO4)n2)cc1	HSF-1 act 55
Cc1cc(NC(=O)COc2coc(CN3CCN(c4ccccc4F)CC3)cc2=O)no1	HSF1 inh -75 (no result: PHOSPHO1 block, Lipid droplet)
O=C(CSc1nnc(-c2ccncc2)o1)c1ccc2c(c1)OCCO2	none
CCOC(=O)c1c(NC(=S)NCc2ccccc2)sc2c1CCN(C(=O)OCC)C2	HSF-1 act 72
c1ccc(-n2cnc3cc(NCc4cccs4)ccc32)cc1	HSF1 inh -67 (no result: Lipid droplet)
CCOC(=O)c1ccc(NC(=O)/C=C/c2cccs2)cc1	HSF-1 act 53
COc1ccccc1C(=O)NCCC(=O)NNC(=O)Cn1ccc(C(F)(F)F)n1	HSF1 inh -77 (no result: PHOSPHO1 block, Lipid droplet)
Cc1nc2ccc(NC(=O)c3cc(Cl)ccn3)cc2s1	none
CC(C)CC(=O)NC(NC(=O)CC(C)C)c1cccc([N+](=O)[O-])c1	HSF1 inh -70
O=C1CSC(=S)N1/N=C/c1ccc(O)c(O)c1O	PHOSPHO1 block 74
CCOC(=O)CSc1nc2sc3c(c2c(=O)n1-c1ccc(OCC)cc1)CCN(C)C3	none
COc1cc(/C=C2/C(=N)N3C(=NC2=O)SN=C3S(C)(=O)=O)ccc1OS(=O)(=O)c1ccccc1	CHT inh -6.23
O=C(Nc1ccc(N2C(=O)C3C4C=CC(C4)C3C2=O)cc1)Nc1nnc(C(F)(F)F)s1 (stereo not given)	none (no result: Lipid droplet)
O=C(CSc1nc2nc(-c3cccs3)cc(C(F)(F)F)c2c(=O)[nH]1)Nc1c(F)c(F)c(F)c(F)c1F	none
COc1cc(Cl)ccc1OCc1cc(C(=O)NCCCN2CCCC2=O)no1	none
C/C(=N/NC(=O)c1cccs1)c1ccco1	HSF-1 act 55.6
Cc1cc(C)nc(NC(=O)Nc2ccc3c(c2)OCO3)c1	HSF-1 act 65
O=C(c1ccc([N+](=O)[O-])cc1)N1CCc2ccccc21	none (no result: PHOSPHO1 block, Lipid droplet)
O=[N+]([O-])c1ccc(Cl)c(/C=N/n2c(C3CCCCC3)n[nH]c2=S)c1	PHOSPHO1 block 103 (no result: Lipid droplet)
O=C(CSc1nnc(-c2ccccc2)c(-c2ccccc2)n1)N1CCc2ccccc21	HSF-1 act 130
Cc1ncc2c(c1OC(=O)c1ccccc1)COC(C)(C)OC2	none
N#C/C(=N\Nc1ccccc1)C(N)=S	none
COC(=O)Oc1nsnc1N1CCOCC1	PHOSPHO1 block 92 (no result: Lipid droplet)
Cc1[nH]n(-c2ccccc2)c(=O)c1/C=N/Nc1nncc(-c2ccccc2)n1	PHOSPHO1 block 66.7
CCCCCC(=O)Nc1c2c(nc3ccccc13)CCC2	none
C(=C\c1ccccc1)/CSc1nc2ncccc2[nH]1	HSF-1 act 72
O=C(CSC1=NNC(c2ccccn2)S1)Nc1ccccc1 (stereo not given)	HSF1 inh -62
COc1ccc(C(=O)/C=C2\Sc3ccccc3N2C)cc1	HSF-1 act 56
Cc1ccc(S(=O)(=O)N2CCN(CC(=O)N/N=C\C(Cl)=C\c3ccccc3)CC2)cc1	none
O=Nc1c(-c2ccccc2)[nH]n(-c2ccccc2)c1=O	HSF-1 act 97.6
COc1cccc(CNC(=O)N2CCN(c3ccccc3C)CC2)c1	none
CN(Cc1ccccc1F)c1ncnc2sccc12	none
NC(=O)C[N+]1(CC#CC(O)(c2ccccc2)c2ccccc2)CCCC1	HSF1 inh -69
COC(=O)c1sc2ncn(CC(=O)N(C)C3CCCCC3)c(=O)c2c1C	none
CCCc1c(C(=O)N/N=C/c2cccc3ccccc23)nnn1-c1nonc1N	PHOSPHO1 block 62
COc1ccc(-c2nc(-c3ccccc3)c(-c3cccs3)[nH]2)cc1OC	HSF-1 act 51
CC(=O)C(Cc1ccccc1)NC(=O)COC(=O)CCN1C(=O)C2CC=CCC2C1=O (stereo not given)	none (no result: PHOSPHO1 block, Lipid droplet)
C=CCNC(=S)NNC(=O)c1cccn(Cc2ccc(Cl)c(Cl)c2)c1=O	PHOSPHO1 block 78, HSF-1 act 81 (no result: Lipid droplet)
O=S(c1ccc2ccccc2c1)c1cnns1 (stereo not given)	none (no result: HSF1 inh, Lipid droplet, HSF-1 act)
c1ccc(-n2nnc3c(N4CCOCC4)ncnc32)cc1	PHOSPHO1 block 68 (no result: Lipid droplet)
CCCCNC(=O)c1sc(=S)n2c1[nH]c(=O)c1ccccc12	none (no result: Lipid droplet)
O=C(Cc1ccc(F)cc1)N(c1ccc(F)cc1)C1C=CS(=O)(=O)C1 (stereo not given)	none (no result: Lipid droplet)
O=C(CN1CCOCC1)N/N=C/c1ccccc1	PHOSPHO1 block 60
O=C(NCc1ccccc1)c1ccc(CN2CCC(Cc3ccccc3)CC2)cc1	none
COc1cc(/C=N/Nc2nc3ccccc3s2)cc([N+](=O)[O-])c1O	none
COC(=O)c1c(C)[nH]c(C)c1-c1cccc([N+](=O)[O-])c1	HSF1 inh -91
COc1ccc(N2C(=S)NC3N2C(=S)NC3(C)c2ccccc2)cc1 (stereo not given)	PHOSPHO1 block 61
CN1CCN(Cn2cc(/C=C/C(=O)c3ccccc3)c3ccccc32)CC1	HSF-1 act 87.0
O=C(O)c1cccc(NC(=O)c2ccccc2NC(=O)c2ccccc2F)c1	HSF1 inh -68
BrC(/C=N/Nc1nc(N2CCOCC2)nc(N2CCOCC2)n1)=C/c1ccccc1	HSF-1 act 64 (no result: Lipid droplet)
COc1cccc(-n2nc(-c3ccnn3-c3cccc(Cl)c3)c(=O)n(C)c2=O)c1	HSF1 inh -54
O=C(CN1CCN(c2ccc(O)cc2)CC1)Nc1cc(S(=O)(=O)N2CCCCC2)ccc1Cl	none
Cc1cccc(CSc2nnc(-c3ccccn3)n2N)c1	PHOSPHO1 block 63 (no result: Lipid droplet)
CC(=O)Nc1ccc(S(=O)(=O)N(C)CC(=O)Nc2ccc(Br)cc2F)cc1	none (no result: PHOSPHO1 block, Lipid droplet)
Cc1ccc(O)c(-c2cc(C(F)(F)C(F)F)[nH]n2)c1	HSF-1 act 80 (no result: Lipid droplet)
CC(O)c1nc2ccccc2n1Cc1nnc(-c2ccc(Cl)cc2)o1 (stereo not given)	HSF1 inh -56 (no result: Lipid droplet)
COc1ccc(-c2cn[nH]c2-c2ccc(OCc3ccccc3)cc2O)cc1OC	none
COc1ccc(/C=N/NC(=O)c2cccc([N+](=O)[O-])c2)cc1O	none
NS(=O)(=O)c1ccc(NC(=O)c2ccc3c(c2)CCCC3)cc1	none
O=C(CSc1ccc(Cl)cc1)N1CCN(c2ccc([N+](=O)[O-])cc2Cl)CC1	none (no result: Lipid droplet)
CCC(C)[C@H](NC(=O)c1cn(CC)c2cc3c(cc2c1=O)OCO3)C(=O)NCCCn1ccnc1 (stereo not given in full)	none
